B1: V domain of the receptor for advanced glycation end products (RAGE) (domain or fragment)
chain: QNITARIGEPLVLKCKGAPKKPPQRLEWKLNTGRTEAWKVLSPQGGGPWDSVARVLPNGSLFLPAVGIQDEGIFRCQAMNRNGKETKSNYRVRVYQIPGKPE

For test [1], the target named is T1, V domain of RAGE (Homo sapiens, UniProt Q15109). In words: NMR solution structure of MG-H1–V domain complex. Format: binding. In outline: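 Samples of 500 μM [U-13C,15N] V domain, free and with 1 mM unlabeled hydroimidazolone ligand, in pH 6.5 phosphate, 100 mM NaCl, 0.02% NaN3, 90% H2O/10% D2O. 3D 15N- and 13C-edited and 15N-edited/13C-filtered NOESY-HSQC. CYANA calculation: 986 intramolecular and five intermolecular distance restraints (intermolecular upper limits 6 Å), 150 TALOS torsion pairs, 38 H-bond restraints, one disulfide. 20 best structures kept.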

The test system of test [2] is RAGE. The note with it: cited from earlier work.
Test [3] concerns the target T1, V domain of RAGE. Put plainly: Fluorescence titration, native tryptophan fluorescence of wild-type V domain. Format: binding. The note with it: pH 6.5, 25 °C. The procedure, abridged:
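Wild-type RAGE V domain: expressed in E. coli BL21(DE3) Codon+, purified on Ni-NTA, His tag removed by thrombin. 100 nM protein in 10 mM phosphate pH 6.5 with 100 mM NaCl, at 25 °C in a stirred cuvette. Test compound titrated from 5 nM to 10 μM in 11 steps. Tryptophan emission excited at 295 nm, reference titrations subtracted, dilution-corrected. Kd from single-site binding isotherm fit.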

Test [4] deals with T1, V domain of RAGE. In words: ELISA-based competition with MGO-BSA for the V domain. Conditions: 1 μM V domain. Format: binding.
Test [5] has as its target T1, V domain of RAGE. Put plainly: Binding of arginine to the V domain. The note with it: method not stated.
In test [6] the test system is JNK phosphorylation (p-JNK) in A549 cells, effector of RAGE signaling. Put plainly: JNK phosphorylation in A549 cells, Western blot. The note with it: 200 nM (12 μg/mL) MGO-BSA, 7 min, vs unmodified BSA. Format: cell-based, human.
Test [7] concerns the target B1. In words: other fluorescence titration.
In test [8] the target is methylglyoxal-modified bovine serum albumin (bovine, UniProt P02769 25-607, methylglyoxal-modified, contains hydroimidazolones; sites and number not stated). In words: ELISA. For orientation: An ELISA detects its analyte on a solid surface through an enzyme-linked reagent.
Sequence of methylglyoxal-modified bovine serum albumin (P02769 25-607): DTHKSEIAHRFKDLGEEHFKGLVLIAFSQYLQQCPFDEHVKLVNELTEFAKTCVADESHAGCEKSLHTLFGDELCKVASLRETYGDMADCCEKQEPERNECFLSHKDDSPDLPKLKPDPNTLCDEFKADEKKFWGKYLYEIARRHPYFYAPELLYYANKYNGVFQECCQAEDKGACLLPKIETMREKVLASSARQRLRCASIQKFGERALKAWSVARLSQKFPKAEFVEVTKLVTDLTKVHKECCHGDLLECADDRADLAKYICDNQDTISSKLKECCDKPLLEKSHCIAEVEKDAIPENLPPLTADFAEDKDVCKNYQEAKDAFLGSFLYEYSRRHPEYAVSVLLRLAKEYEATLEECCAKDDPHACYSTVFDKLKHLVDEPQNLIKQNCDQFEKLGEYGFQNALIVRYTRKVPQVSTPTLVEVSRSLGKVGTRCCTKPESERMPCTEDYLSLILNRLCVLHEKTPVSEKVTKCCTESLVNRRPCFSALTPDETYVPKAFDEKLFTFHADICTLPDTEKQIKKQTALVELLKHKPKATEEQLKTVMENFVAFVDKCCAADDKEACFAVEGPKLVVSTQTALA

“Also recorded” adds a separate entry of the source. Square brackets hold non-standard residues; d marks the D form. Ends that are not written are not given here.

In general, Kd refers to the free concentration of one partner at which half of the binding sites on the other are occupied at equilibrium, for simple one-to-one binding. High values mean a looser complex, low ones a tighter complex.

For `CC1N=C(NCCCC(N)C(=O)O)NC1=O` [(R)-epimer of MG-H1], in test [1] (NMR solution structure, ligand racemic mixture of (R)- and (S)-epimers), the “stereospecific fit into the MG-H1–V domain binding site” value is listed as “Only the (R)-epimer of MG-H1 can be fit into the MG-H1–V domain binding site”.

Turning to `CC(NCCCC[C@H](N)C(=O)O)C(=O)O` (stereo partly drawn) [CEL, N^ε-carboxyethyl-lysine], in test [2], the “binding to RAGE of free AGE adducts of lysine” value is recorded as “do not bind to RAGE”. Take `N[C@@H](CCCCNCC(=O)O)C(=O)O` [CML, N^ε-carboxymethyl-lysine]: the “binding to RAGE of free AGE adducts of lysine” value in test [2] is “do not bind to RAGE”. On to `N[C@@H](CCCNC1=NC(=O)CN1)C(=O)O` [G-H1, N^δ-(5-hydro-4-imidazolon-2-yl)ornithine], for which the “affinity for the V domain (in words)” value in test [3] is listed as “comparable to that of the MG-Hs”. Regarding `CC1NC(NCCC[C@H](N)C(=O)O)=NC1=O` (stereo partly drawn) [MG-H1, N^δ-(5-hydro-5-methyl-4-imidazolon-2-yl)ornithine], the “blocking of MGO-BSA binding to the V domain” value (“blocking of MGO-BSA binding” for short) in test [4] is on record as “can successfully block binding of MGO-BSA to the V domain”. In test [1] (NMR solution structure of MG-H1–V domain complex), the “size of MG-H1 binding site” value amounted to 80 Å^2.

As to `CC1C(=O)N=C(N)N1CCCC(N)C(=O)O` (stereo not drawn) [MG-H2, 5-(2-amino-5-hydro-5-methyl-4-imidazolon-1-yl)norvaline], the “blocking of MGO-BSA binding” value in test [4] is recorded as “can successfully block binding of MGO-BSA to the V domain”. Turning to `CC1N=C(N)N(CCCC(N)C(=O)O)C1=O` (stereo not drawn) [MG-H3, 5-(2-amino-4-hydro-4-methyl-5-imidazolon-1-yl)norvaline], the “blocking of MGO-BSA binding” value in test [4] was “can successfully block binding of MGO-BSA to the V domain”. With `N=C(N)NCCC[C@H](N)C(=O)O` [arginine], the “binding to the V domain” value in test [5] is “did not detect any binding”. As to “MGO-BSA: methylglyoxal-modified bovine serum albumin, prepared according to the method of Ahmed et al.”, the JNK phosphorylation result in test [6] is given as “increase in the level of phosphorylation of JNK; also recorded: increases JNK phosphorylation (p-JNK) relative to that with BSA alone”. With ALT[MG‑H1]EYTG [ALT(MG-H1)EYTG, synthetic MG-H1-containing peptide], in test [7], the Kd was determined as 44 ± 6 nM.

As for B1, the binding result in test [8] was “binds”.

These data come from paper PMC4038343 (Biochemistry, 2014).
